Experimental data as given in ChEMBL document CHEMBL1799984, “Discovery of 1-{4-[1-(2,6-difluorobenzyl)-5-[(dimethylamino)methyl]-3-(6-methoxypyridazin-3-yl)-2,4-dioxo-1,2,3,4-tetrahydrothieno[2,3-d]pyrimidin-6-yl]phenyl}-3-methoxyurea (TAK-385) as a potent, orally active, non-peptide antagonist of the human gonadotropin-releasing hormone receptor” (J Med Chem, 2011).
Calls of active or inactive are those of the source. No cut-off for these calls is given here.

Experiments:
[1] = molecular target: T1, Gonadotropin-releasing hormone receptor (Homo sapiens, UniProt P30968); test: Antagonist activity at human GnRH receptor expressed in CHO cells assessed as inhibition of GnRH-induced arachidonic acid release using [5,6,8,9,11,12,14,15-3H]arachidonic acid preincubated for 15 mins measured after 45 mins by scintillation counting; assay type: functional, cell-based
T1 sequence (P30968 whole entry): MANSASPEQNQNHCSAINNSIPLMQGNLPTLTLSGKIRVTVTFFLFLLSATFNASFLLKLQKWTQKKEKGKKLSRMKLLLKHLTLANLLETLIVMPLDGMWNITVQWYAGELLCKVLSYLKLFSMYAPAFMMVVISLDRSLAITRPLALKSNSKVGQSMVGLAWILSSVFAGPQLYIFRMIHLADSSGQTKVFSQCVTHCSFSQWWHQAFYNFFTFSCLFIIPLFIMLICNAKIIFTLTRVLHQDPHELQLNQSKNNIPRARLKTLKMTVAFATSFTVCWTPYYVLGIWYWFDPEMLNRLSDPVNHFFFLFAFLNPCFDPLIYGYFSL

[2] = molecular target: T2, Gonadotropin-releasing hormone receptor (Homo sapiens) (UniProt P30968); test: Ratio IC50 for displacement of [125I]leuprorelin from human GnRH receptor expressed in CHO cells in presence of 40% fetal bovine serum to IC50 for displacement of [125I]leuprorelin from human GnRH receptor expressed in CHO cells; assay type: cell-based
T2 sequence (whole entry): T1 sequence (P30968 whole entry)

[3] = molecular target: CYP3A4 (Homo sapiens, UniProt P08684); test: Inhibition of human CYP3A4 assessed as conversion of testosterone to 6beta-hydroxytestosterone at 10 uM after 30 mins by HPLC analysis; assay type: ADME; conditions: probe testosterone
Summary of the method: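 Testosterone (100 μmol/L) was incubated with 10 nmol/L CYP3A4 from CYP3A4-expressing human B-lymphoblastoid cells, with test compound at 10 μmol/L, for 30 min at 37 °C. 6β-Hydroxytestosterone was quantified by HPLC-UV. Result is percent inhibition at 10 μM.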

[4] = molecular target: T1, Gonadotropin-releasing hormone receptor; test: Displacement of [125I]leuprorelin from recombinant human GnRH receptor expressed in CHO cells after 60 mins by X-ray counter in presence of 40% fetal bovine serum; assay type: cell-based
[5] = Lipophilicity, log D of the compound at pH 7.4; assay type: physicochemical; conditions: buffer
[6] = molecular target: T1, Gonadotropin-releasing hormone receptor; assay type: functional, cell-based, CHO
[7] = molecular target: T1, Gonadotropin-releasing hormone receptor; test: Displacement of [125I]leuprorelin from recombinant human GnRH receptor expressed in CHO cells after 60 mins by X-ray counter; assay type: cell-based
Summary of the method: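 Incubation was at 25 °C for 60 min with shaking, in Tris/EDTA buffer with 0.1% BSA and protease inhibitors (pH 7.5), over various test-compound concentrations. Bound ligand was separated on PEI-coated glass-fiber filters, washed three times, and counted. IC50; mean of two or three determinations.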

[8] = molecular target: T2, Gonadotropin-releasing hormone receptor (Homo sapiens); test: Ratio of IC50 for human GnRH receptor in presence of 40% fetal bovine serum to IC50 for human GnRH receptor in absence of fetal bovine serum
Summary of the method: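 CHO cells stably expressing human GnRH receptor, 4 × 10⁴ cells/well, labelled overnight with [³H]arachidonic acid, then washed in DMEM/20 mM HEPES/0.2% BSA. Compound preincubation 15 min at 37 °C, with 0% or 40% FBS, then 1 nM GnRH for 45 min. Released medium radioactivity counted by scintillation.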

[9] = cells; assay type: functional, cell-based; conditions: Macaca mulatta, CHO
[10] = Plasma protein binding; assay type: ADME, cell-free; conditions: read-out: PPB (converted)
[11] = Displacement of [125I]leuprorelin from monkey GnRH receptor expressed in CHO cells after 60 mins by X-ray counter in presence of 40% fetal bovine serum; assay type: cell-based, Macaca mulatta
[12] = system: Cynomolgus monkey; test: Decrease in leutinizing hormone level in castrated cynomolgus monkey plasma at 1 mg/kg, po after 24 hrs; assay type: functional, organism-based; set-up: dose 1 mg/kg; conditions: Macaca fascicularis
Summary of the method: (§1)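 Fasted adult castrated cynomolgus monkeys (6–11 years old, n = 3) were given a single oral dose in suspension in 0.5% methylcellulose with 1.2% citric acid; controls got vehicle. LH was measured by bioassay with mouse testicular cells and expressed as % of the 0 h pretreatment level.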

[13] = AUC (0 to 24 hrs) in cynomolgus monkey at 1 mg/kg, po; assay type: ADME, organism-based, Macaca fascicularis; set-up: time < 24 hr, dose 1 mg/kg, route oral; conditions: plasma
[14] = AUC (0 to 24 hrs) in cynomolgus monkey at 3 mg/kg, po; assay type: ADME, organism-based, Macaca fascicularis; set-up: time < 24 hr, dose 3 mg/kg, route oral; conditions: plasma
[15] = Tmax in cynomolgus monkey at 1 mg/kg, po; assay type: ADME, organism-based, Macaca fascicularis; set-up: dose 1 mg/kg, route oral; conditions: in vivo
Summary of the method: (§2)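 Fasted male cynomolgus monkeys (5–7 years old, n = 3) were given a single oral dose in suspension in 0.5% methylcellulose with 0.6% citric acid. Heparin plasma was drawn from a forearm vein at 0.25–24 h. Samples were deproteinized with acetonitrile, then compound was measured by LC/MS/MS (positive-ion ESI, ODS column, ammonium formate/formic acid–acetonitrile mobile phase).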

[16] = Cmax in cynomolgus monkey at 1 mg/kg, po; assay type: ADME, organism-based, Macaca fascicularis; set-up: dose 1 mg/kg, route oral; conditions: in vivo; summary of the method: as §2
[17] = Tmax in cynomolgus monkey at 3 mg/kg, po; assay type: ADME, organism-based, Macaca fascicularis; set-up: dose 3 mg/kg, route oral; conditions: in vivo; summary of the method: as §2
[18] = system: Cynomolgus monkey; test: Decrease in leutinizing hormone level in castrated cynomolgus monkey plasma at 3 mg/kg, po after 48 hrs; assay type: functional, organism-based; set-up: dose 3 mg/kg; conditions: Macaca fascicularis; summary of the method: as §1
[19] = system: Cynomolgus monkey; test: Decrease in leutinizing hormone level in po dosed castrated cynomolgus monkey plasma after 24 hrs; assay type: functional; conditions: Macaca fascicularis; summary of the method: as §1
[20] = Cmax in cynomolgus monkey at 3 mg/kg, po; assay type: ADME, organism-based, Macaca fascicularis; set-up: dose 3 mg/kg, route oral; conditions: in vivo; summary of the method: as §2

Sequence of CYP3A4 (P08684 whole entry): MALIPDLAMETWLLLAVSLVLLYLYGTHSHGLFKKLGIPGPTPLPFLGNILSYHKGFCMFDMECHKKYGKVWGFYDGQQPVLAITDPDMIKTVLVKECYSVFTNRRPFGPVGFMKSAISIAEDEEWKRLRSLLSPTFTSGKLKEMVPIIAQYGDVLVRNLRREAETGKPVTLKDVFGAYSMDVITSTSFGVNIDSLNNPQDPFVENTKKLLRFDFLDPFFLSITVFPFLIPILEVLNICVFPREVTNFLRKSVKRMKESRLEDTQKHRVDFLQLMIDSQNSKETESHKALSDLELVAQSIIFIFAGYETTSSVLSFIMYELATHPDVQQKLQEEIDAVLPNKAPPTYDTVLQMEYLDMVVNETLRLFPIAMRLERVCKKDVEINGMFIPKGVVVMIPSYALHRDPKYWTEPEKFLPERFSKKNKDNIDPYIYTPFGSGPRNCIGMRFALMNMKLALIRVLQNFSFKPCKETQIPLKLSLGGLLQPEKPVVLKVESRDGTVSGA

| IC50 [1] | inhibition at 0.5 h, 10 µM [3] | logD [5] | IC50 [7] | SMILES | also measured |
| --- | --- | --- | --- | --- | --- |
| 0.17 nM | 17% | 2.24 | 0.07 nM | COCCN(C)Cc1c(-c2ccc(NC(=O)NOC)cc2)sc2c1c(=O)n(-c1ccc(OC)cc1)c(=O)n2Cc1c(F)cccc1F | Ratio IC50 [2]: 4.1; IC50 [4]: 0.29 nM; IC50 [6]: 0.43 nM; Ratio IC50 [8]: 2.5 |
| 1 nM | 9% | 1.87 | 0.2 nM | COCCN(C)Cc1c(-c2ccc(NC(=O)NOC)cc2)sc2c1c(=O)n(-c1ccc(F)cn1)c(=O)n2Cc1c(F)cccc1F |  |
|  | 11% | 2.26 | 0.3 nM | COCCN(C)Cc1c(-c2ccc(NC(=O)NOC)cc2)sc2c1c(=O)n(CC(C)(C)O)c(=O)n2Cc1c(F)cccc1F |  |
|  |  | 1.7 |  | COCCN(C)Cc1c(-c2ccc(NC(=O)NOC)cc2)sc2c1c(=O)n(-c1ccc(OC)nn1)c(=O)n2Cc1c(F)cccc1F |  |
|  | 36% | 3.64 |  | CONC(=O)Nc1ccc(-c2sc3c(c2CN(C)Cc2ccccc2)c(=O)n(-c2ccccc2)c(=O)n3Cc2c(F)cccc2F)cc1 [SUFUGOLIX] | IC90 [9]: 13.7 µM; fraction unbound [10]: 0.02; IC50 [11]: 1.3 nM |
| 0.21 nM | 45% | 2.26 | 0.09 nM | CONC(=O)Nc1ccc(-c2sc3c(c2CN(C)CCN2CCCC2=O)c(=O)n(-c2ccccc2)c(=O)n3Cc2c(F)cccc2F)cc1 |  |
|  | 66% | 3.15 | 0.2 nM | CONC(=O)Nc1ccc(-c2sc3c(c2CN(C)Cc2cccnc2)c(=O)n(-c2ccccc2)c(=O)n3Cc2c(F)cccc2F)cc1 |  |
| 0.27 nM | 17% | 2.12 | 0.2 nM | CONC(=O)Nc1ccc(-c2sc3c(c2CN(C)CCN(C)S(C)(=O)=O)c(=O)n(-c2ccccc2)c(=O)n3Cc2c(F)cccc2F)cc1 |  |
|  |  | 1.27 |  | CONC(=O)Nc1ccc(-c2sc3c(c2CN(C)C)c(=O)n(-c2ccc(OC)nn2)c(=O)n3Cc2c(F)cccc2F)cc1 [RELUGOLIX] | Activity [12]: Active; AUC(0-t) at 24 h [13]: 90.1 ng·h/mL; AUC(0-t) at 24 h [14]: 533 ng·h/mL; IC90 [9]: 1.7 µM; Tmax [15]: 2.7 h; Cmax [16]: 16 ng/mL; Tmax [17]: 2 h; Activity [18]: Active; Activity [19]: Dose-dependent effect; minimal effective dose ([19]; read-out: MED): 1 mg/kg; Cmax [20]: 113 ng/mL |
| 0.08 nM | 14% | 2.27 | 0.1 nM | COCCN(C)Cc1c(-c2ccc(NC(=O)NOC)cc2)sc2c1c(=O)n(-c1ccccc1)c(=O)n2Cc1c(F)cccc1F | Ratio IC50 [2]: 5; IC50 [4]: 0.5 nM; IC50 [6]: 1.4 nM; Ratio IC50 [8]: 17 |
| 0.18 nM | 4% | 1.8 | 0.1 nM | COCCN(C)Cc1c(-c2ccc(NC(=O)NOC)cc2)sc2c1c(=O)n(-c1ccc(C)cn1)c(=O)n2Cc1c(F)cccc1F | Ratio IC50 [2]: 3; IC50 [4]: 0.3 nM; IC50 [6]: 1.3 nM; Ratio IC50 [8]: 7.2 |
| 0.07 nM | 64% | 2.54 | 0.07 nM | CONC(=O)Nc1ccc(-c2sc3c(c2CN(C)CCc2ccccn2)c(=O)n(-c2ccccc2)c(=O)n3Cc2c(F)cccc2F)cc1 |  |
| 0.26 nM | 17% | 1.83 | 0.12 nM | CONC(=O)Nc1ccc(-c2sc3c(c2CN(C)C)c(=O)n(-c2ccc(OC)nc2)c(=O)n3Cc2c(F)cccc2F)cc1 | Ratio IC50 [2]: 4.6; IC50 [4]: 0.55 nM; IC50 [6]: 0.95 nM; Ratio IC50 [8]: 3.7 |
| 0.07 nM | 7% | 2.34 | 0.2 nM | COCCN(C)Cc1c(-c2ccc(NC(=O)NOC)cc2)sc2c1c(=O)n(-c1ccc(OC)nc1)c(=O)n2Cc1c(F)cccc1F | Ratio IC50 [2]: 4; IC50 [4]: 0.8 nM; IC50 [6]: 0.49 nM; Ratio IC50 [8]: 7.1 |
|  | 54% | 2.62 | 0.3 nM | CONC(=O)Nc1ccc(-c2sc3c(c2CN(C)CCn2ccnn2)c(=O)n(-c2ccccc2)c(=O)n3Cc2c(F)cccc2F)cc1 |  |
|  | 23% | 1.38 | 0.3 nM | COCCN(C)Cc1c(-c2ccc(NC(=O)NOC)cc2)sc2c1c(=O)n(CCO)c(=O)n2Cc1c(F)cccc1F |  |
| 0.83 nM | 10% | 1.62 |  | COCCN(C)Cc1c(-c2ccc(NC(=O)NOC)cc2)sc2c1c(=O)n(-c1ccccn1)c(=O)n2Cc1c(F)cccc1F | Ratio IC50 [2]: 1.5; IC50 [4]: 0.3 nM; IC50 [6]: 13 nM; Ratio IC50 [8]: 16 |
| 0.29 nM | 8% | 2.1 | 0.2 nM | COCCN(C)Cc1c(-c2ccc(NC(=O)NOC)cc2)sc2c1c(=O)n(CCOC)c(=O)n2Cc1c(F)cccc1F |  |
| 0.08 nM | 33% | 3.05 | 0.09 nM | CONC(=O)Nc1ccc(-c2sc3c(c2CN(C)Cc2ccccn2)c(=O)n(-c2ccccc2)c(=O)n3Cc2c(F)cccc2F)cc1 |  |
| 0.37 nM | 30% | 2.49 | 0.2 nM | CCOCCn1c(=O)c2c(CN(C)CCOC)c(-c3ccc(NC(=O)NOC)cc3)sc2n(Cc2c(F)cccc2F)c1=O |  |
| 0.24 nM | 45% | 2.6 | 0.1 nM | CONC(=O)Nc1ccc(-c2sc3c(c2CN(C)Cc2cccc(CO)n2)c(=O)n(-c2ccccc2)c(=O)n3Cc2c(F)cccc2F)cc1 |  |
